Results taken from ChEMBL document CHEMBL1130878 (Bioorg Med Chem Lett, 1998).

What was measured:
[1] = target: T1, Endothelin-1 receptor (Rattus norvegicus, UniProt P26684); experiment: In vitro ability to inhibit specific [125I]ET1 binding to rat aorta membranes Endothelin A receptor; type: tissue-based
T1 sequence (P26684 whole entry): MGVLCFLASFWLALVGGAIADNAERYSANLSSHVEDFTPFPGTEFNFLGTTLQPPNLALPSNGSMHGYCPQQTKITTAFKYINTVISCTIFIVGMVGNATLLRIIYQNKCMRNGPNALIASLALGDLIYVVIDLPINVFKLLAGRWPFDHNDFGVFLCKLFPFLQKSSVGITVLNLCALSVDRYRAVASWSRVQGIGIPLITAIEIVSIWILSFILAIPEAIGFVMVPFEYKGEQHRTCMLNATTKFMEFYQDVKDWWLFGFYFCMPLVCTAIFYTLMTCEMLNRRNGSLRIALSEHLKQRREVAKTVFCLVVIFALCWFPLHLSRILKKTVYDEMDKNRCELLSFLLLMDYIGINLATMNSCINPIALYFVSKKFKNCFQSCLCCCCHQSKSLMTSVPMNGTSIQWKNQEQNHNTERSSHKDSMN

[2] = target: T2, Endothelin receptor type B (Sus scrofa, UniProt P35463); experiment: In vitro ability to inhibit specific [125I]ET1 binding to porcine kidney (inner medulla) membranes Endothelin B receptor
T2 sequence (P35463 whole entry): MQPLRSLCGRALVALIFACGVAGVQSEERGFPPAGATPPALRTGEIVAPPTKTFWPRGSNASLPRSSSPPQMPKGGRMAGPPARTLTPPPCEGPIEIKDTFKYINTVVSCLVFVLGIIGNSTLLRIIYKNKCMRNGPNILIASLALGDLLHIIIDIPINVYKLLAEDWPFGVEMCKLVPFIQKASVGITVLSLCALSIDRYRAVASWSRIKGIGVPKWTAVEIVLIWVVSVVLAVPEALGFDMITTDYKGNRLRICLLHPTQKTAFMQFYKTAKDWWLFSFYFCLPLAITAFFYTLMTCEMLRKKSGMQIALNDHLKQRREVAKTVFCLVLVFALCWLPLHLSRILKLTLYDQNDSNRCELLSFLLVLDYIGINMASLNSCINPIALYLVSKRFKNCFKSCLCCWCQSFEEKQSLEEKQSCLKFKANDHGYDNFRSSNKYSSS

[3] = species: Oryctolagus cuniculus; experiment: Compound was evaluated for the functional assay performed by obtaining sarafotoxin 6c concentration-response curves [pA2(ETB)] in isolated rabbit jugularis vein
[4] = species: Rattus norvegicus; experiment: Compound was evaluated for the functional assay performed by obtaining ET-1 concentration-response curves [pA2(ETA)] in isolated rat aortic rings; details: Aorta, read-out: pA2 (converted)
How it was run: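 Functional ETA assay: ET-1 concentration-response curves in isolated rat aortic rings with the endothelium removed. Antagonism is expressed as pA2.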

Row | Compound | IC50 [1] [nM] | IC50 [2] [nM] | Kb [3] [nM] | Kb [4] [nM]
1 | COc1ccc(C(=O)/C(Cc2ccc3c(c2)CCO3)=C(\C(=O)O)c2ccc3nsnc3c2)cc1 | 3.4 | 1400 | – | –
2 | COc1ccc(C(=O)/C(Cc2ccc(SC)cc2)=C(\C(=O)O)c2ccc3nsnc3c2)cc1 | 17 | 3200 | – | –
3 | COc1cc(C/C(C(=O)c2ccc(OC(C)C)cc2)=C(/C(=O)O)c2ccc3nsnc3c2)cc(OC)c1OC | 64 | 550 | – | –
4 | COc1ccc(C(=O)/C(Cc2ccccc2OC)=C(\C(=O)O)c2ccc3nsnc3c2)cc1 | 3.4 | 820 | – | –
5 | COc1cc(C/C(C(=O)c2ccc3c(c2)OCO3)=C(/C(=O)O)c2ccc3nsnc3c2)cc(OC)c1OC | 6.5 | 400 | – | –
6 | COc1ccc(C(=O)/C(Cc2cc(OC(C)C)c(OC(C)C)c(OC(C)C)c2)=C(\C(=O)O)c2ccc3nsnc3c2)cc1 | 57 | 220 | – | –
7 | COc1ccc(C(=O)/C(Cc2cc(OC)c(OC)c(OC)c2)=C(\C(=O)O)c2ccc3nsnc3c2)cc1 | 0.3 | 340 | 794 | 3.16
8 | COc1ccc(C(=O)/C(Cc2cc(OC)c(OC)c(OC)c2)=C(\C(=O)O)c2ccc3nsnc3c2)c(F)c1 | 3 | – | – | –
9 | COc1ccccc1C(=O)/C(Cc1cc(OC)c(OC)c(OC)c1)=C(\C(=O)O)c1ccc2nsnc2c1 | 16 | 4800 | – | –
10 | COc1ccc(C(=O)/C(Cc2ccc(OC)c(F)c2)=C(\C(=O)O)c2ccc3nsnc3c2)cc1 | 14 | 2900 | – | –
11 | COc1ccc(C(=O)/C(Cc2ccc(OC(C)(C)C)cc2)=C(\C(=O)O)c2ccc3nsnc3c2)cc1 | 580 | 1600 | – | –
12 | COc1cccc(C(=O)/C(Cc2cc(OC)c(OC)c(OC)c2)=C(\C(=O)O)c2ccc3nsnc3c2)c1 | 4.6 | 1800 | – | –
13 | COc1ccc(C(=O)/C(Cc2cc(OC)c(OC)c(OC)c2)=C(\C(=O)O)c2ccc3c(c2)OCO3)cc1 [PD-156707 SODIUM] | 1.3 | 340 | > 3160 | 25.1
14 | COc1cc(C/C(C(=O)c2ccc(OC(C)C)c(F)c2)=C(/C(=O)O)c2ccc3nsnc3c2)cc(OC)c1OC | 65 | 290 | – | –
